Test results as given in ChEMBL document CHEMBL1149331, “Design, synthesis, and structure-activity relationships of haloenol lactones: site-directed and isozyme-selective glutathione S-transferase inhibitors” (J Med Chem, 2004).
The source made the active and inactive calls. The calls are words filed in the database; no cut-off is given here.

Legend:
[1] = molecular target: T1, Glutathione S-transferase P (Homo sapiens, UniProt P09211); assay: Inactivation of recombinant human Glutathione S-transferase P
Procedure, shortened: (§1)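 Recombinant human GSTP1-1 (E. coli-expressed, glutathione-agarose purified), 0.1 mg/mL, preincubated with haloenol lactone (0.17 mM, added in ethanol; vehicle control) in phosphate buffer pH 7.4 at 30 °C. Aliquots taken at 0, 2, 5, 12 min. Residual activity read by Habig assay: 1.0 mM GSH + 1.0 mM CDNB, 0.1 M phosphate pH 6.5, A340, corrected for nonenzymatic rate; kobs from time course.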
Target sequence in this assay (P09211 2-210 limits assumed): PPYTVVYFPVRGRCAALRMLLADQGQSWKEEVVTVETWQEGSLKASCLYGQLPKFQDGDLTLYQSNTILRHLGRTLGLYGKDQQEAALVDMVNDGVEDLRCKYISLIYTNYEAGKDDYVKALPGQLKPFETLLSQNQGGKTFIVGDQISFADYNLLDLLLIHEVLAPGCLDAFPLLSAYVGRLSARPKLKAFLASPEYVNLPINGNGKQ

[2] = molecular target: T1, Glutathione S-transferase P; assay: (§2) Inhibitory activity for human glutathione S-transferase-pi isozyme was determined; procedure, shortened: as §1
Target sequence in this assay (P09211 whole entry): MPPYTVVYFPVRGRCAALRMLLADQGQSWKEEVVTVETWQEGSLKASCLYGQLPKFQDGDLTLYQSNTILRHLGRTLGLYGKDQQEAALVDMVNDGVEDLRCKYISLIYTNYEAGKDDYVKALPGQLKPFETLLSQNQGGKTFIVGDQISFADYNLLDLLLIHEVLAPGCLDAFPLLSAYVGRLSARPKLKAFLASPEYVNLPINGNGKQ

[3] = molecular target: T1, Glutathione S-transferase P; assay: as §2; procedure, shortened: as §1; remark: listed apart in the source
Target sequence in this assay (P09211 2-210 limits assumed): as the sequence (P09211 2-210 limits assumed) above

[4] = molecular target: T1, Glutathione S-transferase P; assay: (§3) Inhibitory activity for human Glutathione S-transferase P was determined; procedure, shortened: as §1
Target sequence in this assay (P09211 2-210 limits assumed): as above

[5] = molecular target: T1, Glutathione S-transferase P; assay: as §3; procedure, shortened: as §1; remark: listed apart in the source
Target sequence in this assay (P09211 whole entry): as the sequence (P09211 whole entry) above

Compound	K obs [1]	other results
O=C1O/C(=C/Br)CC1c1ccccc1 (stereo not given)	0.15	Ki [2]: 124 µM; Kina [3]: 0.097 min⁻¹
CCCCCCCCC1C/C(=C\Br)OC1=O (stereo not given)	0.0382	
O=C1O/C(=C/Br)CC1CC1CCCCC1 (stereo not given)	0.0438	
CCCCCCCCCC1C/C(=C\Br)OC1=O (stereo not given)	0.0359	
O=C1O/C(=C/Br)CC1Cc1ccc2ccccc2c1 (stereo not given)	0.0499	
O=C1O/C(=C/Br)CC1CCCCc1ccccc1 (stereo not given)	0.0366	
CCCCCCC1C/C(=C\Br)OC1=O (stereo not given)	0.0847	
CCCCCCCC1C/C(=C\Br)OC1=O (stereo not given)	0.0608	

The next lines start with results.

K obs [1]	Compound	other results
0.0421	O=C1O/C(=C/I)CC1C/C=C/c1ccccc1 (stereo not given)	
0.0364	O=C1O/C(=C/Br)CC1C/C=C/c1ccc(C(F)(F)F)cc1 (stereo not given)	
inactive	COc1ccc(/C=C/CC2C/C(=C\Br)OC2=O)cc1 (stereo not given)	
0.0322	C/C(Br)=C1/CC(C/C=C/c2ccccc2)C(=O)O1 (stereo not given)	
0.0632	O=C1O/C(=C/Br)CC1CCc1ccccc1 (stereo not given)	
0.0604	O=C1O/C(=C/Br)CC1C/C=C/c1ccccc1 (stereo not given)	Kina [4]: 0.025 min⁻¹; Ki [5]: 6.1 µM
0.0439	O=C1O/C(=C/Br)CC1CCCc1ccccc1 (stereo not given)	
0.101	O=C1O/C(=C/Br)CC1Cc1ccccc1 (stereo not given)	
